MBD2 inh – MBD2-methylated oligo binding inhibition | hit rate 0.31% among 370,000 | Q9UBB5 | AID 686964 | TR-FRET, MBD2 binding to methylated oligonucleotide | inhibition, % at 4.4 µM; in the data active = inhibition above about 13%
NSD2 inh – inhibitors of human histone methyltransferase NSD2. O96028. NSD2 peptide methylation, AlphaScreen, 120 min. inhibition, % at 12.5 µM. hit rate 0.54% among 310,000. AID 743445; in the data active = inhibition above about 50%
UHRF1 binding – blocks human UHRF1 binding to methylated DNA. UHRF1 binding to methylated oligo, TR-FRET. Q96T88. inhibition, % at 4.4 µM. hit rate 0.75% among 370,000; in the data active = inhibition above about 21%;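 note: UHRF1 SRA domain binding a hemimethylated CpG hairpin DNA probe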
Casp6 inh – blocks human caspase-6 cleavage activity; P55212; inhibition, % at 12.5 µM; purified caspase-6, Z-VEID-R110 cleavage fluorescence; AID 686996; hit rate 0.53% among 350,000;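 active = mean inhibition across replicates at least about 35%, with every replicate also reaching that limit, limit read from the data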
TDP2 absorb – TDP2 (human) inhibition, absorbance primary screen; O95551; recombinant TDP2, T5PNP hydrolysis, p-nitrophenol absorbance 415 nm; AID 720702; hit rate 0.34% among 370,000; inhibition, % at 12.8 µM;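 active = inhibition above the mean of all tested compounds plus 3 SD, set per campaign, cut at about 25% in these data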
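Assay system: Recombinant human TDP2 | Quantity: 120 nM TDP2 per well | Incubation: 2 h at 37 °C | Signal: Epi absorbance | Evaluation: Percent inhibition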
LEDGF integ inh – blocks HIV-1 LEDGF/p75-dependent DNA integration; TR-FRET IN-LEDGF/p75 DNA integration, Eu/Cy5; inhibition, % at 3.7 µM; hit rate 0.64% among 370,000;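 active = inhibition above the screen-wide mean plus 3 SD, cut at about 13% in these data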;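 note: signal is the Cy5 over europium emission ratio at 671 and 618 nm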
Numbers stand for hits; i = inactive; nt = no result shown; ! = a repeat was not active. The list is not random: actives were taken first. Their share in the collection is about 1.8%.

SMILES | MBD2 inh | NSD2 inh | UHRF1 binding | Casp6 inh | TDP2 absorb | LEDGF integ inh
Cc1ccc(S(=O)(=O)N(C)CC(=O)NNC(=O)CCNS(=O)(=O)c2cccc(C)c2)cc1 | i | i | 34.2 | i | i | i
CN(C)c1ccc(/C=N\NC(=S)SCN2C(=O)C3CCC(C)(C2=O)C3(C)C)cc1 (stereo not drawn) | i | i | i | nt | i | i
CN1CCN(C(=O)C[C@H]2CC[C@@H]3[C@H](COC[C@@H](O)CN3Cc3ccc4c(c3)OCO4)O2)CC1 | nt | nt | nt | i | nt | nt
CCOc1ccccc1N1C(=O)CC(Nc2ccc(N3CCOCC3)cc2)C1=O (stereo not drawn) | i | i | i | i | i | i
OC(C#CCN1CCCC1)(c1ccccc1)c1cccnc1 (stereo not drawn) | i | nt | 21 | i | i | i
CC(=O)N=C1SC2CS(=O)(=O)CC2N1c1c(Cl)cccc1Cl (stereo not drawn) | i | i | 24 | nt | i | i
Cc1ccc(CCNC(=O)CCS(=O)(=O)c2ccc(Br)cc2)cc1 | i | i | 24 | i | i | i
COCCOC(=O)N1C(=O)[C@@]2(c3cc(C#Cc4ccc(OC)cc4)ccc31)[C@H](C(=O)N1CCc3cc(OC)c(OC)cc3C1)[C@H]1C(=O)O[C@H](c3ccccc3)[C@H](c3ccccc3)N1[C@@H]2c1ccc(OCCO)cc1 | nt | nt | nt | i | nt | nt
COC(=O)CCCCCCCCCCN1CCCCC1 | i | i | i | nt | i | i
O=C1NC[C@H](CCCCN2C[C@H](Cc3ccc(O)cc3)N(CCc3ccc(O)cc3)C(=O)C2=O)N(Cc2ccccc2)C1=O | i | nt | 22.1 | i | i | i
CCNc1nc(NCC)n2c(SCC(=O)Nc3ccc(C)c(C)c3)nnc2n1 | i | i | i | 37 | i | i
COCC(=O)N1CC2(C1)[C@@H](c1ccc(-c3ccccc3)cc1)[C@H](CO)N2C(=O)COC | nt | nt | nt | i | nt | nt
COc1ccc(-c2ccc3c(c2)[C@H]2[C@H](CCN2S(=O)(=O)c2ccc(OC)cc2)[C@H](CO)N3C)cc1 | nt | nt | nt | i | nt | nt
Cc1ccc(Nc2nc3c([nH]2)c(=O)[nH]c(=O)n3C)cc1 | i | i | i | nt | i | 45
O=C1CN(S(=O)(=O)c2cccc(F)c2)C[C@@H]2[C@@H](c3ccc(-c4ccc(F)cc4)cc3)[C@@H](CO)N12 | nt | nt | nt | i | nt | nt
N#Cc1c(NC(=O)c2ccco2)sc2c1CCC2 | i | i | i | 48 | i | i
CC(C)=CCOc1ccc2c(C)c(CC(=O)N3C[C@H]4C[C@@H](C3)c3cccc(=O)n3C4)c(=O)oc2c1C | i | nt | 35 | i | i | i
O=C1Nc2ccccc2Nc2ccccc21 | i | i | 23 | i | i | i
N=C1CCCN1CC(=O)c1ccc(Br)cc1 | i | i | 22 | nt | i | i
CN1Cc2sc(NC(=S)NC(=O)c3ccccc3)c(C#N)c2CC1(C)C | 21 | i | 29 | i | i | i
COc1ccccc1-n1c(CNC(=O)c2ccc(S(=O)(=O)N3CCCCC3)cc2)n[nH]c1=S | i | i | i | 40 | i | i
O=C(O)CN1C(=O)C2C3CC(C2C1=O)C1C(c2ccccc2)c2sc(=O)[nH]c2SC31 (stereo not drawn) | i | i | i | nt | i | i
CCCCOC(=O)Nc1ccc(S(=O)(=O)Nc2onc(C)c2C)cc1 | i | i | 21 | i | i | i
CC(C)CNC(=O)C(=O)NC1CCCC1 | i | nt | 21 | nt | i | i
Cc1cc(C2(O)C(=O)Nc3ccccc32)ccc1F (stereo not drawn) | i | i | i | 36 | i | i
SMILES | MBD2 inh | NSD2 inh | UHRF1 binding | Casp6 inh | TDP2 absorb | LEDGF integ inh
O=C(Nc1ccccc1)C1CCN(S(=O)(=O)c2ccc3c(c2)OCCO3)CC1 | i | i | i | 36 | i | i
Cc1[nH]c2ccccc2c1/C=N/NC(=O)c1cc(C(C)C)[nH]n1 | i | i | 25 | i | i | i
CO/N=C/C(=N\Nc1ccccc1)C(=O)c1ccccc1 | i | i | i | i | i | i
COC(=O)c1sc(S(=O)(=O)NCCCN(C)C)c(C(=O)OC)c1C | i | i | i | i | i | i
Cn1nc(C#N)c(=O)[nH]c1=O | i | i | i | i | i | i
CC(Sc1nnc(Cc2ccccc2)o1)C(=O)NC1(C#N)CCCCC1 (stereo not drawn) | i | i | 24.2 | i | i | i
COc1ccc(S(=O)(=O)Nc2ccc3c(c2)C(=O)N([C@@H](C)CO)C[C@@H](C)[C@@H](CN(C)C(=O)NC2CCCCC2)OCCCC[C@H](C)O3)cc1 | nt | nt | nt | i | nt | nt

Screening data (PubChem BioAssay)
